In ChEMBL document CHEMBL1158368, “Synthesis of novel 3-(aryl)benzothieno[2,3-c]pyran-1-ones from Sonogashira products and intramolecular cyclization: Antitumoral activity evaluation” (2009):

Experiments:
Format in all cases: functional
NCI-H460 = experiment: Cytotoxicity against human NCI-H460 cells after 48 hrs by SRB assay; conditions: NCI-H460, 48 h
How it was run: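 NCI-H460 cells were plated at 0.75 × 10⁴ cells/mL to keep growth exponential, left overnight to attach, and treated for 48 h at 37 °C in humidified 5% CO₂, with DMSO vehicle controls at up to 0.25%. Readout was SRB staining of in-situ-fixed cells, with solubilized dye measured at 492 nm. GI₅₀ (50% net growth inhibition) came from dose–response curves in duplicate.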

CNS cell = experiment: Cytotoxicity against human CNS cells after 48 hrs by SRB assay
How it was run: (§1)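 Cells were seeded at 1.5 × 10⁵ cells/mL (MCF-7 and SF-268) so growth stayed exponential, attached overnight, then were exposed to compound for 48 h at 37 °C in humidified 5% CO₂. Untreated controls received DMSO vehicle at up to 0.25%. Cells were fixed in situ and stained with SRB; the bound dye was solubilized and read at 492 nm. GI₅₀ (50% inhibition of net growth) came from dose–response curves, run in duplicate.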

MCF7 = experiment: Cytotoxicity against human MCF7 cells after 48 hrs by SRB assay; conditions: MCF7, 48 h; how it was run: as §1

## O=c1oc(-c2ccccc2F)cc2c1sc1ccccc12
NCI-H460
  GI50: 15.5 µM
CNS cell
  GI50: 12.4 µM
MCF7
  GI50: 19.4 µM

## COC(=O)c1sc2ccccc2c1C#Cc1ccccc1
NCI-H460
  GI50: 58.9 µM
CNS cell
  GI50: 64.7 µM
MCF7
  GI50: 71.6 µM

## COc1ccc(-c2oc(=O)c3sc4ccccc4c3c2I)cc1
NCI-H460
  GI50: > 150 µM
CNS cell
  GI50: > 150 µM
MCF7
  GI50: > 150 µM

## O=c1oc(-c2ccc(F)cc2)c(I)c2c1sc1ccccc12
NCI-H460
  GI50: 35.8 µM
CNS cell
  GI50: 20.7 µM
MCF7
  GI50: 25.2 µM

## O=c1oc(-c2ccc(F)cc2)cc2c1sc1ccccc12
NCI-H460
  GI50: > 25 µM
CNS cell
  GI50: > 25 µM
MCF7
  GI50: > 25 µM

## O=c1oc(-c2ccccc2)cc2c1sc1ccccc12
NCI-H460
  GI50: > 112 µM
CNS cell
  GI50: > 112 µM
MCF7
  GI50: > 112 µM

## COC(=O)c1sc2ccccc2c1C#Cc1ccccc1F
NCI-H460
  GI50: 30.2 µM
CNS cell
  GI50: 25.7 µM
MCF7
  GI50: 40.9 µM

## COC(=O)c1sc2cc(OC)ccc2c1C#Cc1ccccc1F
NCI-H460
  GI50: 10.3 µM
CNS cell
  GI50: 7.2 µM
MCF7
  GI50: 11.4 µM

## COc1ccc2c(c1)sc1c(=O)oc(-c3ccc(F)cc3)cc12
NCI-H460
  GI50: 118 µM
CNS cell
  GI50: 28.9 µM
MCF7
  GI50: 109 µM

## COC(=O)c1sc2cc(OC)ccc2c1C#Cc1ccccc1
NCI-H460
  GI50: 42.3 µM
CNS cell
  GI50: 54.9 µM
MCF7
  GI50: 79.6 µM

## COc1ccc2c(c1)sc1c(=O)oc(-c3ccc(F)cc3)c(I)c12
NCI-H460
  GI50: > 150 µM
CNS cell
  GI50: > 150 µM
MCF7
  GI50: > 150 µM

## COC(=O)c1sc2ccccc2c1C#Cc1ccc(F)cc1
NCI-H460
  GI50: 56.2 µM
CNS cell
  GI50: 76.1 µM
MCF7
  GI50: 60.6 µM

## COc1ccc(-c2cc3c(sc4ccccc43)c(=O)o2)cc1
NCI-H460
  GI50: > 75 µM
CNS cell
  GI50: > 75 µM
MCF7
  GI50: > 75 µM

## COc1ccc2c(c1)sc1c(=O)oc(-c3ccccc3)cc12
NCI-H460
  GI50: > 75 µM
CNS cell
  GI50: > 75 µM
MCF7
  GI50: > 75 µM

## COC(=O)c1sc2ccccc2c1C#Cc1ccc(OC)cc1
NCI-H460
  GI50: 103 µM
CNS cell
  GI50: > 150 µM
MCF7
  GI50: 90.6 µM

## COC(=O)c1sc2cc(OC)ccc2c1C#Cc1ccc(F)cc1
NCI-H460
  GI50: 10.1 µM
CNS cell
  GI50: 20.9 µM
MCF7
  GI50: 12.6 µM

## COc1ccc2c(c1)sc1c(=O)oc(-c3ccccc3F)c(I)c12
NCI-H460
  GI50: 10.9 µM
CNS cell
  GI50: 11.3 µM
MCF7
  GI50: 11.9 µM

## COc1cccc2c1C(=O)c1c(O)c3c(c(O)c1C2=O)C[C@@](O)(C(=O)CO)C[C@@H]3O[C@H]1C[C@H](N)[C@H](O)[C@H](C)O1 [DOXORUBICIN]
NCI-H460
  GI50: 0.094 µM
CNS cell
  GI50: 0.094 µM
MCF7
  GI50: 0.0428 µM
